Measurements: ChEMBL document CHEMBL1143086, “Novel HCV NS5B polymerase inhibitors derived from 4-(1',1'-dioxo-1',4'-dihydro-1'lambda(6)-benzo[1',2',4']thiadiazin-3'-yl)-5-hydroxy-2H-pyridazin-3-ones. Part 3: Further optimization of the 2-, 6-, and 7'-substituents and initial pharmacokinetic assessments” (Bioorg Med Chem Lett, 2008)
In brackets after ≈: the same amount, converted by molar mass.

Key:
[1] = Aqueous solubility at pH 7.4; assay type: physicochemical; details: buffer
How it was run: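 Solubility determined in water at pH 7.4.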

[2] = Apparent permeability from apical to basolateral side in human Caco-2 cells at 10 uM; assay type: ADME, cell-based
[3] = test system: Cynomolgus monkey; assay: AUC (0 to infinity) in cynomolgus monkey at 5 mg/kg, po; assay type: ADME, organism-based, Macaca fascicularis, Plasma; design: time infinity, dose 5 mg/kg, route oral; details: in vivo
[4] = Volume of distribution at steady state in cynomolgus monkey at 5 mg/kg, iv; assay type: ADME, organism-based, Macaca fascicularis; design: dose 5 mg/kg, route intravenous; details: in vivo, read-out: Vdss
[5] = Oral bioavailability in cynomolgus monkey at 5 mg/kg; assay type: ADME, organism-based, Macaca fascicularis; details: in vivo
[6] = test system: Cynomolgus monkey; assay: AUC (0 to infinity) in cynomolgus monkey at 5 mg/kg, iv; assay type: ADME, organism-based, Macaca fascicularis, Plasma; design: time infinity, dose 5 mg/kg, route intravenous; details: in vivo
[7] = test system: Rattus norvegicus; assay: AUC (0 to infinity) in iv dosed Sprague-Dawley rat; assay type: ADME, organism-based, Plasma; design: time infinity, route intravenous; details: in vivo
How it was run: (§1)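 Sprague–Dawley rats got a single 3 mg/kg dose iv or po, with n = 12 (po) and 3 (iv). Plasma concentrations were followed over time to derive PK parameters.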

[8] = Ratio of drug level in liver to plasma in Sprague-Dawley rat at 3 mg/kg, po after 4 hrs; assay type: ADME, organism-based; design: dose 3 mg/kg, route oral; details: liver and plasma
How it was run: (§2)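 Sprague–Dawley rats were given a single 3 mg/kg dose iv or po. Plasma and liver concentrations were measured at 1, 4, 8 and 12 h. Liver was not sampled at 1, 4 or 8 h after iv dosing. Liver-to-plasma concentration ratio was calculated at each time point.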

[9] = Volume of distribution at steady state in iv dosed Sprague-Dawley rat; assay type: ADME, organism-based; details: in vivo, read-out: Vdss; how it was run: as §1
[10] = Ratio of drug level in liver to plasma in Sprague-Dawley rat at 3 mg/kg, po after 1 hr; assay type: ADME, organism-based; design: dose 3 mg/kg, route oral; details: liver and plasma; how it was run: as §2
[11] = Oral bioavailability in Sprague-Dawley rat; assay type: ADME, organism-based; details: in vivo; how it was run: as §1
[12] = Ratio of drug level in liver to plasma in Sprague-Dawley rat at 3 mg/kg, po after 12 hrs; assay type: ADME, organism-based; design: dose 3 mg/kg, route oral; details: liver and plasma; how it was run: as §2
[13] = Ratio of drug level in liver to plasma in Sprague-Dawley rat at 3 mg/kg, iv after 12 hrs; assay type: ADME, organism-based; design: dose 3 mg/kg, route intravenous; details: liver and plasma; how it was run: as §2
[14] = Ratio of drug level in liver to plasma in Sprague-Dawley rat at 3 mg/kg, po after 8 hrs; assay type: ADME, organism-based; design: dose 3 mg/kg, route oral; details: liver and plasma; how it was run: as §2
[15] = test system: Rattus norvegicus; assay: AUC (0 to infinity) in po dosed Sprague-Dawley rat; assay type: ADME, organism-based, Plasma; design: time infinity, route oral; details: in vivo; how it was run: as §1

Q: Which results are given for `CC(C)(C)CCn1nc(-c2cccs2)c(O)c(C2=Nc3ccc(NS(C)(=O)=O)cc3S(=O)(=O)N2)c1=O`?
A: solubility [1]: 44 µM (≈ 24.3 µg/mL); Papp A→B at 10 µM [2]: 0.06 ×10⁻⁶ cm/s; AUC [3]: 241 ng·h/mL; Vd [4]: 0.039 L/kg; bioavailability [5]: 1%; AUC [6]: 17600 ng·h/mL

Q: For `CC(C)CCn1nc(-c2cccs2)c(O)c(C2=Nc3ccc(NS(C)(=O)=O)cc3S(=O)(=O)N2)c1=O`, which AUC [7] is on record?
A: Its AUC is 3630 ng·h/mL.

Q: What about the Kp at 4 h [8] of the same compound?
A: The Kp at 4 h was 243.

Q: And the solubility [1]?
A: Its solubility is 55 µM (≈ 29.6 µg/mL).

Q: And the Vd [9]?
A: Its Vd is 0.453 L/kg.

Q: What about the Papp A→B at 10 µM [2] of the same compound?
A: Its Papp A→B at 10 µM is 0.016 ×10⁻⁶ cm/s.

Q: What about the Kp at 1 h [10] of the same compound?
A: Its Kp at 1 h is 431.

Q: What about the AUC [3] of the same compound?
A: The AUC was 124 ng·h/mL.

Q: What about the bioavailability [11] of the same compound?
A: The bioavailability was 1%.

Q: What about the Vd [4] of the same compound?
A: Its Vd is 0.096 L/kg.

Q: What about the Kp at 12 h [12] of the same compound?
A: Its Kp at 12 h is 64.

Q: And the bioavailability [5]?
A: Its bioavailability is 1%.

Q: What about the Kp at 12 h [13] of the same compound?
A: The Kp at 12 h was 4.

Q: What about the AUC [6] of the same compound?
A: Its AUC is 10500 ng·h/mL.

Q: And the Kp at 8 h [14]?
A: The Kp at 8 h was 78.

Q: What about the AUC [15] of the same compound?
A: Its AUC is 27 ng·h/mL.
